Tests used:
Rattus norvegicus [1] = species on record: Rattus norvegicus; experiment: Selectivity ratio of Ki for rat DAT to Ki for SERT
In short: (§1)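 Ratio of Ki values from rat brain tissue displacement assays: [3H]WIN 35,428 for DAT, [3H]citalopram for SERT, [3H]nisoxetine for NET. Test agents were oxalate salts. Each Ki is the mean of three experiments run in triplicate.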

Rattus norvegicus [2] = species on record: Rattus norvegicus; experiment: Selectivity ratio of Ki for rat NET to Ki for DAT; in short: as §1
[3] = target: Sodium-dependent dopamine transporter (Rattus norvegicus, UniProt P23977); experiment: Displacement of [3H]WIN-35428 from DAT in rat brain; type: tissue-based
In short: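 Radioligand displacement from monoamine transporters in rat brain tissue: [3H]WIN 35,428 for DAT, [3H]citalopram for SERT, [3H]nisoxetine for NET. Test agents were used as oxalate salts, and Ki was derived from displacement. Values are mean ± SEM of three experiments, each run in triplicate.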

[4] = target: Sodium-dependent serotonin transporter (Rattus norvegicus, UniProt P31652); experiment: Displacement of [3H]citalopram from SERT in rat brain; type: tissue-based
Transporter = Transporter (Rattus norvegicus, UniProt Q63380); experiment: Displacement of [3H]nisoxetine from NET in rat brain; type: tissue-based
Rattus norvegicus [5] = species on record: Rattus norvegicus; experiment: Selectivity ratio of Ki for rat NET to Ki for SERT; in short: as §1

Sequence of Sodium-dependent serotonin transporter (P31652 whole entry): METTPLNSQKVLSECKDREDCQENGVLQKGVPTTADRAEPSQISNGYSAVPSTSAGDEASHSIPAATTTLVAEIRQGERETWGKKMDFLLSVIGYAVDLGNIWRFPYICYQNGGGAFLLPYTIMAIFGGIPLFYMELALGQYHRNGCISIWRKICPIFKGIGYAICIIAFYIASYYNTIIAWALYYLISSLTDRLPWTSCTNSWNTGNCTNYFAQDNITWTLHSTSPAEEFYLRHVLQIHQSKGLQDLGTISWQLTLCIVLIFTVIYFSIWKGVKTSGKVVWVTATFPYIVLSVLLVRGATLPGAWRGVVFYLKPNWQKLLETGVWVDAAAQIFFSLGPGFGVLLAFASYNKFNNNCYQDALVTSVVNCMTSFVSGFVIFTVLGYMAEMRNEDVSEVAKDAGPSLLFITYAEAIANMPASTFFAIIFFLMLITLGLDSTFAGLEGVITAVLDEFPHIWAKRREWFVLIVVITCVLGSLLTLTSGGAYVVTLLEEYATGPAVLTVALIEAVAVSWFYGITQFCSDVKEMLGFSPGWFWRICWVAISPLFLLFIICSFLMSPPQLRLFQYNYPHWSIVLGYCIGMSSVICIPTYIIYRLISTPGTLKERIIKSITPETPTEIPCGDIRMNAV
Sequence of Sodium-dependent dopamine transporter (P23977 whole entry): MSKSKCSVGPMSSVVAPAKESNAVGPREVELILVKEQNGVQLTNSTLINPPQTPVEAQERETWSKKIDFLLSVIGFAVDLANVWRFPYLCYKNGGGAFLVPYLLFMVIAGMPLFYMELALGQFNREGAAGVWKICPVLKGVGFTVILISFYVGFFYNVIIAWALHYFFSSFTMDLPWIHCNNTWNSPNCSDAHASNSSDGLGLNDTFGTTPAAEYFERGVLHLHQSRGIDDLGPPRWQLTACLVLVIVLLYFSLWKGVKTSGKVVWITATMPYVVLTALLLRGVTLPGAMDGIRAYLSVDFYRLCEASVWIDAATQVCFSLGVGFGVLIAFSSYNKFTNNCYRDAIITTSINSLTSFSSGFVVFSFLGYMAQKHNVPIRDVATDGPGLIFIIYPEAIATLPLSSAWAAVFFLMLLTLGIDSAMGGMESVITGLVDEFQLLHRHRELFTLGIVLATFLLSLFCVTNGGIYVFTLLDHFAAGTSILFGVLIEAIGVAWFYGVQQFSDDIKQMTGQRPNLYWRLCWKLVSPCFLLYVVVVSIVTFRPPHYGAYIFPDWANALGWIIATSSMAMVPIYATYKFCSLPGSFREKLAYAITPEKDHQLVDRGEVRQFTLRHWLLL
Sequence of Transporter (Q63380 whole entry): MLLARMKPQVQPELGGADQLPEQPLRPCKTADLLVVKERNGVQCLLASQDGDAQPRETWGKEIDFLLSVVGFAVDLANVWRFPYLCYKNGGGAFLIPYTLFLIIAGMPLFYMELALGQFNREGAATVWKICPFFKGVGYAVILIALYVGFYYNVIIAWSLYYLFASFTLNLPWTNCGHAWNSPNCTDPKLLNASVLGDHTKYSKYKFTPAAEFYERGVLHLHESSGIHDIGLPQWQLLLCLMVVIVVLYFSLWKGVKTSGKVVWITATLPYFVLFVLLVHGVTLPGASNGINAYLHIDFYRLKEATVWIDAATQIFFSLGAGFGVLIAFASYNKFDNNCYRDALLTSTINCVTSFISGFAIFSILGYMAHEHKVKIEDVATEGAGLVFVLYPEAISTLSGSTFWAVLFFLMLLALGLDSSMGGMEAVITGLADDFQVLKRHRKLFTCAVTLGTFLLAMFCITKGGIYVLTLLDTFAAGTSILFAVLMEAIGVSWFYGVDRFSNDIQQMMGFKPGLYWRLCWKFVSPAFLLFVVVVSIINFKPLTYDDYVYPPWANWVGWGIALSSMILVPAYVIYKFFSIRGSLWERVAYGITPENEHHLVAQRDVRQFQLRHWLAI

With Fc1ccc(C2=CC3CCC(C2)N3)cc1 (centres undefined) as the molecule, how does the Ratio (Rattus norvegicus [1]) read?
The Ratio was 8.2.

What about the Ratio (Rattus norvegicus [2]) of the same molecule?
The Ratio was 1.9.

And the Ki [3]?
The Ki was 1060 nM.

FC(F)(F)c1ccc([C@]2(OCc3ccccc3)C[C@H]3CC[C@@H](C2)N3)cc1 was tested. Which Ki [4] did it give?
The Ki was 534 nM.

And the Ratio (Rattus norvegicus [1])?
The Ratio was 2.6.

And the Ratio (Rattus norvegicus [2])?
The Ratio was 3.9.

What about the Ki [3] of the same molecule?
The Ki was 1390 nM.

What about the Ki (Transporter) of the same molecule?
The Ki was 5440 nM.

And the Ratio (Rattus norvegicus [5])?
Its Ratio is 10.

With Clc1ccc(CO[C@@]2(c3ccc(Cl)c(Cl)c3)C[C@H]3CC[C@@H](C2)N3)cc1Cl as the molecule, how does the Ki [4] read?
The Ki was 4.7 nM.

What about the Ratio (Rattus norvegicus [1]) of the same molecule?
The Ratio was 601.

What about the Ratio (Rattus norvegicus [2]) of the same molecule?
Its Ratio is 0.87.

What about the Ki [3] of the same molecule?
The Ki was 2930 nM.

And the Ki (Transporter)?
The Ki was 2550 nM.

What about the Ratio (Rattus norvegicus [5]) of the same molecule?
The Ratio was 543.

Clc1ccc([C@]2(OCc3ccccc3)C[C@H]3CC[C@@H](C2)N3)cc1Cl was tested. Which Ki [4] did it give?
The Ki was 62 nM.

What about the Ratio (Rattus norvegicus [1]) of the same molecule?
The Ratio was 11.

And the Ratio (Rattus norvegicus [2])?
The Ratio was 1.7.

What about the Ki [3] of the same molecule?
Its Ki is 716 nM.

What about the Ki (Transporter) of the same molecule?
The Ki was 1230 nM.

What about the Ratio (Rattus norvegicus [5]) of the same molecule?
The Ratio was 20.

For Clc1ccc(C2=CC3CCC(C2)N3)cc1 (centres undefined), which Ki [4] is on record?
The Ki was 2.8 nM.

And the Ratio (Rattus norvegicus [1])?
The Ratio was 83.

What about the Ratio (Rattus norvegicus [2]) of the same molecule?
Its Ratio is 0.52.

What about the Ki [3] of the same molecule?
Its Ki is 231 nM.

What about the Ki (Transporter) of the same molecule?
Its Ki is 120 nM.

What about the Ratio (Rattus norvegicus [5]) of the same molecule?
Its Ratio is 43.

For C1=C(c2ccccc2)CC2CCC1N2 (centres undefined), which Ki [4] is on record?
Its Ki is 176 nM.

And the Ratio (Rattus norvegicus [1])?
The Ratio was 6.9.

And the Ratio (Rattus norvegicus [2])?
Its Ratio is 1.1.

And the Ki [3]?
Its Ki is 1220 nM.

What about the Ki (Transporter) of the same molecule?
Its Ki is 1290 nM.

And the Ratio (Rattus norvegicus [5])?
The Ratio was 7.3.

Clc1ccc([C@]2(OCc3ccccc3)C[C@H]3CC[C@@H](C2)N3)cc1 was tested. Which Ki [4] did it give?
Its Ki is 65 nM.

And the Ratio (Rattus norvegicus [1])?
The Ratio was 2.7.

What about the Ratio (Rattus norvegicus [2]) of the same molecule?
Its Ratio is 10.

And the Ki [3]?
The Ki was 172 nM.

What about the Ki (Transporter) of the same molecule?
Its Ki is 1720 nM.

What about the Ratio (Rattus norvegicus [5]) of the same molecule?
The Ratio was 26.

Which results are given for Clc1ccc(CO[C@@]2(c3ccc(Cl)c(Cl)c3)C[C@H]3CC[C@@H](C2)N3)cc1?
Ratio (Rattus norvegicus [1]): 46; Ratio (Rattus norvegicus [2]): 5.4; Ratio (Rattus norvegicus [5]): 246

Which results are given for Clc1ccc(CO[C@@]2(c3ccccc3)C[C@H]3CC[C@@H](C2)N3)cc1?
Ki [4]: 6.1 nM; Ratio (Rattus norvegicus [1]): 3.6; Ratio (Rattus norvegicus [2]): 4.6; Ki [3]: 22 nM; Ki (Transporter): 101 nM; Ratio (Rattus norvegicus [5]): 17

With Clc1ccc(C2=CC3CCC(C2)N3)cc1Cl (centres undefined) as the molecule, how does the Ki [4] read?
The Ki was 0.3 nM.

What about the Ratio (Rattus norvegicus [1]) of the same molecule?
Its Ratio is 53.

What about the Ratio (Rattus norvegicus [2]) of the same molecule?
Its Ratio is 1.3.

And the Ki [3]?
The Ki was 16 nM.

What about the Ki (Transporter) of the same molecule?
Its Ki is 20 nM.

What about the Ratio (Rattus norvegicus [5]) of the same molecule?
Its Ratio is 67.

Which results are given for Clc1ccc(CO[C@@]2(c3ccccc3)C[C@H]3CC[C@@H](C2)N3)cc1Cl?
Ki [4]: 0.061 nM; Ratio (Rattus norvegicus [1]): 258; Ratio (Rattus norvegicus [2]): 62; Ki [3]: 16 nM; Ki (Transporter): 996 nM; Ratio (Rattus norvegicus [5]): 16300

With Clc1ccc(CO[C@@]2(c3ccc(Cl)cc3)C[C@H]3CC[C@@H](C2)N3)cc1 as the molecule, how does the Ki [4] read?
Its Ki is 0.1 nM.

And the Ratio (Rattus norvegicus [1])?
Its Ratio is 630.

And the Ratio (Rattus norvegicus [2])?
The Ratio was 38.

And the Ki [3]?
The Ki was 63 nM.

What about the Ki (Transporter) of the same molecule?
Its Ki is 2370 nM.

What about the Ratio (Rattus norvegicus [5]) of the same molecule?
The Ratio was 23700.

How did the Ki [4] turn out when c1ccc(CO[C@@]2(c3ccccc3)C[C@H]3CC[C@@H](C2)N3)cc1 was run?
Its Ki is 247 nM.

And the Ratio (Rattus norvegicus [1])?
Its Ratio is 0.47.

And the Ki [3]?
The Ki was 117 nM.

For FC(F)(F)c1ccc(C2=CC3CCC(C2)N3)cc1 (centres undefined), which Ki [4] is on record?
Its Ki is 1.8 nM.

What about the Ratio (Rattus norvegicus [1]) of the same molecule?
The Ratio was 830.

What about the Ki [3] of the same molecule?
Its Ki is 1490 nM.

What about the Ki (Transporter) of the same molecule?
Its Ki is 777 nM.

And the Ratio (Rattus norvegicus [5])?
The Ratio was 432.

From ChEMBL document CHEMBL1156749 (Bioorg Med Chem Lett, 2009)
